Here are results for three compounds from ChEMBL document CHEMBL5150073, “Photocaged DNA-Binding Photosensitizer Enables Photocontrol of Nuclear Entry for Dual-Targeted Photodynamic Therapy” (J Med Chem, 2022).

Calls of active or inactive are those of the source. The calls are words filed in the database; no cut-off is given here. Bounds are passed on as bounds.

Data set [1] in a line: Drug uptake in human MCF7 cells cultured as […] spheroids assessed as increase in green fluorescence in nuclear background at 10 uM incubated overnight under dark condition by DAPI filter based fluorescence analysis. To be noted: mcf7, 10 µM. It is filed as ADME, cell-based.
A short description of data set [2]: Drug localization in nucleus of human MCF7 cells assessed as increase in cyan fluorescence at 3 uM incubated for 1 hr by DAPI filter based analysis. It is filed as ADME, subcellular. The conditions noted are these: mcf7, 1 h.
For data set [3], the system named is MCF7. Put plainly: Photocytotoxicity against human MCF7 cells assessed as reduction in cell viability incubated for 1 hr under dark condition followed by washout and measured after 24 hrs by MTT assay. It is filed as functional. Summed up: (§1)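 Cells (MCF7, A549, HeLa) incubated 1 h with compound (BB probes 0–32 μM, Br-DAPI 0–64 μM) and washed once. Light arms: 480 nm (15 min, 2.3 J cm⁻²) with or without UV (5 min, 8.0 J cm⁻²), or UV only; dark controls unilluminated. Cells kept overnight in growth medium, then MTT read 24 h post-treatment. CC50 taken relative to untreated cells. n = 3.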

Data set [4] deals with MCF7. Put plainly: Photocytotoxicity against human MCF7 cells assessed as reduction in cell viability incubated for 1 hr followed by washout and irradiation with 8 J/cm^2 UV irradiation for 5 mins and measured after 24 hrs by MTT assay. It is filed as functional. The conditions noted are these: MCF7, light or radiation study. In a few lines:
as §1

Data set [5] has as its system MCF7. The experiment in a line: Induction of DNA damage in human MCF7 cells assessed as double strand breaks by measuring pink foci formation in nucleus at 3 uM incubated for 2 hrs followed by irradiation with 8 J/cm^2 UV irradiation for 5 mins by gammaH2A.X antibody/Alexa 488/DAPI staining based fluorescence analysis. It is filed as functional, cell-based. Summed up:
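MCF7 cells treated with compound at 3 μM, then illuminated with 480 nm (15 min, 2.3 J cm⁻²) plus UV (5 min, 8.0 J cm⁻²), or with UV alone. Left 2 h, fixed, stained with Alexa 488-tagged γH2AX antibody and DAPI counterstain. Nuclear foci imaged.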

Data set [6] concerns Calf thymus DNA. The experiment in a line: Binding affinity to calf thymus DNA assessed as dissociation constant by fluorescence based analysis. Type of data set: nucleic-acid assay, Bos taurus. In a few lines:
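Fluorescence titration: compound at 20 μM in PBS pH 7.4, calf thymus DNA added in 10 μM steps until emission plateaued (~60 μM). Excitation 345 nm, emission 350–650 nm. KD obtained by fitting a one-site total saturation binding model (nonspecific binding proportional to ligand). Triplicate independent samples.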

Data set [7] deals with MCF7. The experiment in a line: Photocytotoxicity against human MCF7 cells assessed as reduction in cell viability incubated for 1 hr followed by washout and irradiation with 8 J/cm^2 UV irradiation for 5 mins and measured after 24 hrs by MTT assay.
The nature of data set [8]: Photorelease activity in PBS at pH 7.4 assessed as 3-bromo-2-(4-carbamimidoylphenyl)-1H-indole-6-carboxamidine release by measuring increase in fluorescence intensity at 50 uM in presence of CT-DNA incubated for 3 hrs under dark condition by RP-HPLC analysis. It is filed as functional. Summed up:
(§2)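 Samples at 50 μM in PBS pH 7.4 were either kept 3 h at 37 °C in the dark or illuminated 20 min at 480 nm (450–495 nm filter, 3.1 J cm⁻²). Analysed by RP-HPLC on a C18 analytical column with absorbance at 345 nm; retention times recorded. n = 2 independent samples.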

In data set [9] the test system is MCF7. Put plainly: Photocytotoxicity against human MCF7 cells assessed as reduction in cell viability incubated for 1 hr followed by washout and irradiation with 480 nm 2.3 J/cm^2 light for 15 mins with 8 J/cm^2 UV irradiation for 5 mins and measured after 24 hrs by MTT assay. It is filed as functional. The conditions noted are these: MCF7, light or radiation study. Summed up: as §1

A short description of data set [10]: Stability of compound in human MCF7 cells assessed as esterase-mediated 3-bromo-2-(4-carbamimidoylphenyl)-1H-indole-6-carboxamidine release by measuring cyan fluorescence at 2 uM incubated for 1 hr followed by compound washout and further incubated for 1 hr on heated microscopic stage by DAPI filter based fluorescence analysis. Type of data set: ADME, cell-based. The conditions noted are these: mcf7, 1 h. In a few lines: (§3)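 Cells incubated with compound (2 μM) for 1 h, washed once with PBS, then kept a further 1 h in the dark on a heated microscope stage. Nuclear cyan fluorescence imaged with the DAPI filter set at 0 h and 2 h time points.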

A short description of data set [11]: Photorelease ability in PBS at pH 7.4 assessed as 3-bromo-2-(4-carbamimidoylphenyl)-1H-indole-6-carboxamidine release by measuring change in emission spectra at 1 uM incubated in presence of CT-DNA and irradiated with 3.1 J/cm^2 mercury lamp light for 20 mins. It is filed as functional.
Data set [12] can be described thus: Stability of compound in human HeLa cells assessed as esterase-mediated 3-bromo-2-(4-carbamimidoylphenyl)-1H-indole-6-carboxamidine release by measuring cyan fluorescence at 2 uM incubated for 1 hr followed by compound washout and further incubated for 1 hr on heated microscopic stage by DAPI filter based fluorescence analysis. It is filed as ADME, cell-based. Summed up: as §3

Data set [13] can be described thus: Photorelease activity in PBS at pH 7.4 assessed as 3-bromo-2-(4-carbamimidoylphenyl)-1H-indole-6-carboxamidine release by measuring time at when peak observed at 50 uM in presence of CT-DNA illuminated with 3.1 J/cm^2 480 nm illumination for 20 mins by RP-HPLC analysis. It is filed as functional. In a few lines: as §2
The nature of data set [14]: Induction of ROS production in PBS at pH 7.4 at 1 uM irradiated with 480 nm 2.3 J/cm^2 light for 15 mins with 2-photon irradiation by DCFH2-DA probe based analysis. Type of data set: functional.
Data set [15] in a line: Aqueous stability of the compound in PBS at pH 7.4 assessed as hydrolysis of carbamate to release 3-bromo-2-(4-carbamimidoylphenyl)-1H-indole-6-carboxamidine at 0.8 uM incubated for 3 hrs by fluorescence based analysis. Type of data set: physicochemical. The conditions noted are these: buffer, pH 7.4, 3 h.
In data set [16] the test system is MCF7. Put plainly: Induction of ROS production in human MCF7 cells at 2 uM incubated for 1 hr in dark followed by irradiation with 480 nm 2.3 J/cm^2 light for 15 mins with 8 J/cm^2 UV irradiation for 5 mins by DCFH2-DA probe based analysis. Type of data set: functional, cell-based. To be noted: time 80.0 min. Summed up:
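MCF7 cells incubated with compound (2 μM) 1 h in the dark, washed, loaded with 10 μM DCFH2DA for 30 min, washed. DCF green fluorescence imaged after 480 nm illumination (15 min, 2.3 J cm⁻²), then after added 365 nm UV (5 min, 8.0 J cm⁻²). Mean fluorescence intensity quantified.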

A short description of data set [17]: Stability of compound in human A549 cells assessed as esterase-mediated 3-bromo-2-(4-carbamimidoylphenyl)-1H-indole-6-carboxamidine release by measuring cyan fluorescence at 2 uM incubated for 1 hr followed by compound washout and further incubated for 1 hr on heated microscopic stage by DAPI filter based fluorescence analysis. The conditions noted are these: a549, 1 h. Type of data set: ADME, cell-based. In a few lines:
as §3

A short description of data set [18]: Photorelease activity in PBS at pH 7.4 assessed as wintergreen release at 50 uM in presence of CT-DNA illuminated with 3.1 J/cm^2 480 nm illumination for 20 mins by RP-HPLC analysis. Type of data set: functional. In a few lines:
as §2

For data set [19], the system named is Calf thymus DNA. Put plainly: Binding affinity to calf thymus DNA assessed as fold change in fluorescence quenching of 3-bromo-2-(4-carbamimidoylphenyl)-1H-indole-6-carboxamidine. The conditions noted are these: Bos taurus. It is filed as nucleic-acid assay.
In data set [20] the test system is MCF7. Put plainly: Photorelease activity in human MCF7 cells assessed as 3-bromo-2-(4-carbamimidoylphenyl)-1H-indole-6-carboxamidine release by measuring bright cyan fluorescence in nucleus at 3 uM incubated for 1 hr followed by illumination with 1.6 J/cm^2 for 10 mins by DAPI filter based analysis. It is filed as ADME, cell-based. To be noted: mcf7, 1.167 h, time 70 min. In a few lines: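 MCF7 cells given compound (3 μM) for 1 h, washed once with PBS, imaged. DAPI filter set (ex 350–405, em 415–470 nm) used for Br-DAPI cyan signal; EGFP filter set (ex 450–495, em 500–550 nm) used for WinterGreen green signal. Cells imaged dark, then after 480 nm illumination (10 min, 1.6 J cm⁻²).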

The subject of data set [21] is MCF7. The experiment in a line: Photocytotoxicity against human MCF7 cells assessed as reduction in cell viability incubated for 1 hr followed by washout and irradiation with 480 nm 2.3 J/cm^2 light for 15 mins and measured after 24 hrs by MTT assay. The conditions noted are these: MCF7, light or radiation study. Type of data set: functional. Summed up: as §1
The nature of data set [22]: Drug localization in nucleus of human MCF7 cells assessed as increase in cyan fluorescence of 3-bromo-2-(4-carbamimidoylphenyl)-1H-indole-6-carboxamidine excitation at 3 uM incubated for 1 hr in dark by DAPI filter based analysis. Type of data set: ADME, subcellular. To be noted: mcf7, 1 h.

Turning to `N=C(N)c1ccc(-c2[nH]c3cc(C(=N)N)ccc3c2Br)cc1`, the Drug uptake result in data set [1] and in data set [2] was “Active” throughout. The results for the CC50 with MCF7 [3] and with MCF7 [4] were > 64 µM and 7.6 µM, respectively. Besides, the outcome in the data set with MCF7 [5] and with MCF7 [7] was Active. Further, in the data set with Calf thymus DNA [6], the Kd amounted to 19 µM.

In the case of `CC1=CC(C)=[N+]2C1=C(COC(=O)/N=C(\N)c1ccc(-c3[nH]c4cc(C(=N)N)ccc4c3Br)cc1)c1c(C)cc(C)n1[B-]2(C)C`, the Drug metabolism result is on record as “Metabolite not detected” in [8], “Metabolite detected” in data set [11], “Metabolite not detected” in data set [18] and “Metabolite_Detected” in the data set with MCF7 [20]. Moreover, the CC50 was 0.6 µM in the data set with MCF7 [9], > 16 µM in the data set on MCF7 [3] and 5.8 µM in the data set with MCF7 [21]. Moreover, the Stability result in data set [10], in data set [12], in data set [15] and in [17] was “Stable” throughout. Besides, the TIME in data set [13] turned out to be 0.533 h. Besides, the outcome (in data set [14]; with MCF7 [16]) was Active. Also, the fold change (FC) in the data set with Calf thymus DNA [19] came out at 4. In addition, in the data set on Calf thymus DNA [6], the Kd is 10 µM.

Turning to `COC(=O)/N=C(/N)c1ccc2c(Br)c(-c3ccc(C(=N)N)cc3)[nH]c2c1`, the fold change (FC) with Calf thymus DNA [19] was 4. In addition, the Drug uptake entry in data set [22] is recorded as “Active”.
